Consider 4 molecules from ChEMBL document CHEMBL1125410, “Selective irreversible inhibitors of aldose reductase” (J Med Chem, 1992).

The target in assay [1] is Aldo-keto reductase family 1 member B1 (Rattus norvegicus) (UniProt P07943). Nature of the assay: Compound was evaluated for irreversible inhibition of Rat Lens Aldose reductase (RLAR) at 10e-4 M. The gist of the method:
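Each purified reductase was desalted into 0.1 M phosphate (pH 7.4) to remove glycerol and 2-mercaptoethanol. Enzyme (ca. 0.3 unit/mL) was exposed to inhibitor or buffer alone for 15 min at room temperature. A 400 µL aliquot was then desalted into pH 7.0 phosphate with 10 mM 2-mercaptoethanol, and BSA was added. The eluate was kept on ice, and residual activity was read from NADPH loss at 340 nm with DL-glyceraldehyde. Runs were at least triplicate and averaged.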

Assay [2] relates to Aldehyde reductase AKR1A1 (Rattus norvegicus). Nature of the assay: Compound was evaluated for irreversible inhibition of Rat kidney Aldehyde reductase (RKALR) at 10e-4 M.
Assay [3] addresses Aldo-keto reductase family 1 member B1 (Rattus norvegicus) (UniProt P07943). As to the kind of experiment: Protection by the compound of irreversible inhibition of Rat Lens Aldose reductase by [5-(2-Iodo-acetyl)-1,3-dioxo-1H,3H-benzo[de]isoquinolin-2-yl]-acetic acid(0.01 mM) at 0.01 mM concentration. It counts as functional. An outline of the steps: (§1)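 Rat lens aldose reductase was desalted into 0.1 M phosphate (pH 7.4). The enzyme was preincubated 5 min with the reversible inhibitor, then the iodoacetamide label was added for a further 5 min. Unreacted reagent was removed by desalting into buffer with 10 mM 2-mercaptoethanol, BSA was added, and residual activity was read by NADPH loss at 340 nm. Runs were at least triplicate and averaged.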

For assay [4] the target is unchanged. Nature of the assay: Protection by the compound of irreversible inhibition of Rat Lens Aldose reductase by [5-(2-Iodo-acetyl)-1,3-dioxo-1H,3H-benzo[de]isoquinolin-2-yl]-acetic acid(0.1 mM) at 0.01 mM concentration. In kind it is functional. The gist of the method:
as §1

For assay [5] the target is unchanged. As to the kind of experiment: Protection by the compound of irreversible inhibition of Rat Lens Aldose reductase by [5-(2-Iodo-acetyl)-1,3-dioxo-1H,3H-benzo[de]isoquinolin-2-yl]-acetic acid(0.01 mM) at 1 mM concentration. It counts as functional. An outline of the steps:
as §1

For assay [6], the target named is Aldo-keto reductase family 1 member B1 (Rattus norvegicus, UniProt P07943). Nature of the assay: Compound was evaluated for the inhibition of Rat Lens Aldose reductase (RLAR). The gist of the method: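 Purified rat lens aldose reductase and rat kidney aldehyde reductase, each homogeneous on SDS-PAGE. The 1.0 mL assay held equal enzyme units in 0.10 M Na,K phosphate (pH 6.2), 0.3 mM NADPH, 10 mM DL-glyceraldehyde and inhibitor. The NADPH decrease at 340 nm was followed over 4 min, with no-substrate absorbance controls. IC50 is given as mean ± SD.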

For assay [7], the target named is Aldo-keto reductase family 1 member B1 (Rattus norvegicus) (UniProt P07943). Nature of the assay: Protection by the compound of irreversible inhibition of Rat Lens Aldose reductase by [5-(2-Iodo-acetyl)-1,3-dioxo-1H,3H-benzo[de]isoquinolin-2-yl]-acetic acid(0.1 mM) at 1 mM concentration. It counts as functional. An outline of the steps: as §1
Assay [8] shares this target. Nature of the assay: Protection by the compound of irreversible inhibition of Rat Lens Aldose reductase by [5-(2-Iodo-acetyl)-1,3-dioxo-1H,3H-benzo[de]isoquinolin-2-yl]-acetic acid(0.01 mM) at 0.1 mM concentration. It counts as functional. The gist of the method: as §1
Assay [9] in a line: Ratio of IC50(RKALR) vs IC50(RLAR).
Assay [10] has as its target Aldo-keto reductase family 1 member B1 (Rattus norvegicus) (UniProt P07943). As to the kind of experiment: Protection by the compound of irreversible inhibition of Rat Lens Aldose reductase by [5-(2-Iodo-acetyl)-1,3-dioxo-1H,3H-benzo[de]isoquinolin-2-yl]-acetic acid(0.1 mM) at 0.1 mM concentration. In kind it is functional. An outline of the steps:
as §1

As to `O=C(O)CN1C(=O)c2cccc3cc(C(=O)CI)cc(c23)C1=O`, the inhibition (in general, the change of the read-out against control, counted positive when it falls) in [1] was 89%.

`O=C(O)CN1C(=O)c2cccc3cc(N=C=S)cc(c23)C1=O` registered an inhibition in assay [2] of 0%.

Take `CC(=O)Nc1cc2c3c(cccc3c1)C(=O)N(CC(=O)O)C2=O`: the Protection in assay [3] is 11%; in assay [4], 17%; in assay [5], 100%; in [7] it was 39%; in [8] it was 43%; in assay [10] it was 19%. Moreover, the IC50 (commonly the concentration that inhibits the measured activity by half) in [6] amounted to 640 nM. In addition, the Ratio in assay [9] was 10.

On to `O=C(O)CN1C(=O)c2cccc3cc(NC(=O)CBr)cc(c23)C1=O`, for which inhibition in [6] was half-maximal at 600 nM (IC50). Besides, the Ratio in assay [9] was determined as 13 Ratio. In [1], the inhibition came to 46%.
